A selection: hits, their analogues and other compounds. The true share with any hit is near 3.5%.
RGS4 block: RGS4 inhibitors, primary screen, cell-based, HEK293 M3R inducible RGS4, calcium flux; 310,000 compounds, 0.45% hits; AID 463165, 2010; Regulator of G-protein signaling 4 (Homo sapiens), P49798; B-score at 10 µM; Fluo-4 calcium flux; stronger effect = higher value; triggered by carbachol at its EC20;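 active means B-score, a plate-corrected calcium signal, over three deviations above library mean, with baseline fluorescence within five deviations of library mean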;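 further: RGS4 expression induced by doxycycline in cells with stable M3 receptor; B-score is computed from the integrated fluorescence ratio over baseline after carbachol; higher B-score means a larger calcium signal and so more RGS4 inhibition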
Target sequence (P49798 whole entry, looked up): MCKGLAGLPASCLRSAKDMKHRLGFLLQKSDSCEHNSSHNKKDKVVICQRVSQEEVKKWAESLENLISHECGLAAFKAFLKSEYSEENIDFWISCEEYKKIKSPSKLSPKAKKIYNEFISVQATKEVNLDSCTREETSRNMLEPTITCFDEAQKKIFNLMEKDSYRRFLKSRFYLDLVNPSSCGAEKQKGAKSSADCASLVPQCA
RGS4 act: RGS4 potentiators or activators, primary screen, cell-based, HEK293 M3R inducible RGS4, calcium flux; carbachol calcium flux Fluo4; stronger effect = lower value; B-score at 10 µM; 310,000 compounds, 0.92% hits; AID 463111, 2010;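 active means B-score of the integrated calcium signal more than 4 SD below the library mean, with starting fluorescence not abnormally high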;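 further: negative B-score means reduced calcium response which marks RGS4 activation or potentiation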
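Test system: HEK293 cells with stable M3R and inducible RGS4; also added: carbachol at ECmax as muscarinic agonist stimulus; schedule: dye loading 30 min 37 °C, buffer rest 30 min RT; technique: kinetic calcium fluorescence imaging with Fluo4-AM dye, 2 µM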
MrgX1 agonist: agonists of human MrgX1 receptor, primary screen, HEK293 cells, Fluo-4 calcium flux; Mas-related G-protein coupled receptor member X1 (Homo sapiens), Q96LB2; 310,000 compounds, 0.44% hits; Fluo-4 calcium fluorescence, agonist mode; stronger effect = higher value; B-score at 10 µM;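 active means calcium response B-score plate-corrected fluorescence ratio at least 3 library SD, with starting fluorescence B-score inside 5 SD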
Target sequence (Q96LB2 whole entry, looked up): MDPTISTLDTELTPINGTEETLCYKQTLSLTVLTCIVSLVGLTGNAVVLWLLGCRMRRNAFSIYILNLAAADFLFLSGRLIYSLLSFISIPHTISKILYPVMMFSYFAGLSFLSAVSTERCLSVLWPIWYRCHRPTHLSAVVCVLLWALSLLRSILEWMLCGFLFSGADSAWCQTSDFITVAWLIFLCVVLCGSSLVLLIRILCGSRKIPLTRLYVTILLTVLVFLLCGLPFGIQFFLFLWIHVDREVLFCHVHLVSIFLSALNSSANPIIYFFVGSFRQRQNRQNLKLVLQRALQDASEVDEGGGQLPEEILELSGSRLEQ
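Assay system: MrgX1-expressing HEK293 cells / Amount: fifteen thousand cells per well / Doses: test compound in the initial addition of three / Timing: cells plated overnight, dye loaded 0.5 h 37 °C, 0.5 h room temperature / Technique: kinetic calcium dye fluorescence, Fluo-4 NW / Control set: positive and negative controls per plate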
MrgX1 antag: antagonists of human MrgX1 receptor, primary screen, HEK293 cells, Fluo-4 calcium flux; Mas-related G-protein coupled receptor member X1 (Homo sapiens), Q96LB2; BAM8-22 antagonism; stronger effect = lower value; B-score at 10 µM; 310,000 compounds, 1.3% hits; AID 588676, 2011;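 active means calcium-response B-score plate-corrected more than 3 library SD below zero, starting fluorescence within 5 deviations, no agonist response on first addition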;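 further: peak minus trough fluorescence over baseline after final BAM8-22 challenge near maximal dose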
MrgX1 PAM: positive allosteric modulators of MrgX1, primary screen, HEK293 cells, Fluo-4 calcium flux; Mas-related G-protein coupled receptor member X1 (Homo sapiens), Q96LB2; FDSS; stronger effect = higher value; B-score at 10 µM; 310,000 compounds, 0.63% hits; AID 588675, 2011;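 active means plate-corrected calcium response at least 3 library SD above typical, normal starting fluorescence, not activating the receptor alone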;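 further: compound read alongside a low EC10 to EC30 dose of BAM8-22 agonist; peak minus trough fluorescence over baseline measured at the second addition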
RGS4 block valid: enhanced carbachol calcium response, M3R/RGS4 cells, RGS4 inhibitor project, cell-based, validation screen, HEK293 M3R/RGS4, calcium flux; shares compounds with RGS4 block; carbachol calcium Fluo-4 fluorescence; carbachol added at its EC20; 0 = buffer wells, 100 = carbachol control; calcium response, % at 10 µM; 1,700 compounds, 65% hits; AID 492999, 2010;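 active means duplicate-averaged calcium response above the buffer-only control mean plus 5 SD of those controls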;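 further: integrated fluorescence ratio F max minus min over baseline F0; higher response in RGS4-induced cells means RGS4 inhibition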
RGS4 uninduced: carbachol calcium response in non-induced M3R cells, confirmation, counter-screen for RGS4 inhibitor project, cell-based, HEK293 M3R. shares compounds with RGS4 block. carbachol calcium Fluo-4; submaximal (EC20) carbachol stimulus; buffer wells 0%, carbachol control wells 100%. activity (percent), % at 10 µM. 1,900 compounds, 20% hits; call rule not given here;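 further: RGS4 induction absent so cells express M3R without RGS4; higher means more calcium signal and flags a non-specific hit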
RGS4 inh ctr2: second RGS4 inhibitor counter-screen in uninduced cells lacking carbachol; calcium response (agonist-mode artifact), % at 10 µM; shares compounds with RGS4 block; 1,900 compounds, 22% hits; HEK293 M3R/RGS4 non-induced, Fluo-4 calcium, no carbachol; normalised: buffer wells 0%, carbachol wells 100%;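 active means duplicate-averaged calcium rise in uninduced cells above buffer wells' mean plus 5 SD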
Starred values were filed as active, the others as inactive; i = inactive; . = not tested or not shown.

SMILES	RGS4 block	RGS4 act	MrgX1 agonist	MrgX1 antag	MrgX1 PAM	RGS4 block valid	RGS4 uninduced	RGS4 inh ctr2
CCOc1cccc(-c2c(C(=O)N/N=C/c3sccc3C)nnn2-c2nonc2N)c1	i	i	i	i	i	.	i	i
O=C(NN=C1CCCC1)c1[nH]c2ccc(Br)cc2c1-c1ccccc1	13*	i	i	i	i	16%*	i	i
NC(=O)C1=C[C@@H](c2ccccc2)C[C@@H](OCc2ccc(CO)cc2)O1	i	i	i	i	i	.	.	.
Cc1cccnc1NC(=O)C1c2ccccc2Oc2ccccc21	8.2*	i	i	i	i	10%*	i	i
Oc1ccc(Br)cc1/C=N/n1c(C2CCCCC2)n[nH]c1=S	5.7*	i	i	i	i	5.0%*	i	i
Cc1ccc(C(=O)OCC(=O)c2c[nH]c3ccccc23)cc1	i	i	i	i	i	.	.	.
O=C(/C=C/c1cccc([N+](=O)[O-])c1)n1cnc2ccccc21	7.9*	i	.	.	.	19%*	i	i
O=[N+]([O-])c1cc(Cl)c2cccnc2c1O	i	i	i	i	i	.	i	134%*
Cc1ccccc1OCCNc1cc(N2CCN(CCO)CC2)ccc1[N+](=O)[O-]	i	i	i	i	i	.	.	.
CN(C)/C=C1\SC(=S)N(N2C(=O)C3C4C=CC(C4)C3C2=O)C1=O (centres undefined)	i	i	i	i	i	.	.	.
COc1ccc(NC(=O)CSc2ccc3nnc(-c4ccccn4)n3n2)cc1OC	i	i	i	i	i	.	.	.
Cc1ccc(NC(=O)c2ccc3c(c2)OCCO3)cc1S(=O)(=O)Nc1cccc(Cl)c1	i	i	i	i	i	.	.	.
O=C(N/N=C/c1c[nH]c2ccccc12)C1CC1(c1ccccc1)c1ccccc1 (centres undefined)	i	i	i	i	i	.	.	.
CCOC(=O)c1cc(NC(=O)CN2CCCC2)cc(C(=O)OCC)c1	i	i	i	i	i	.	.	.
COc1ccc(/C=C(\NC(=O)c2ccccc2)C(=O)NCc2cccnc2)cc1	i	i	i	i	i	i	i	i
COc1ccc2cc(CN(CCc3ccccc3)Cc3nnnn3Cc3ccco3)c(=O)[nH]c2c1	i	i	i	i	i	.	.	.
CCOC(=O)C(CCCCC(NC(C)=O)(C(=O)OCC)C(=O)OCC)(NC(C)=O)C(=O)OCC	i	i	i	i	i	.	.	.
Cc1cccc(CC(=O)Nc2cccnc2)c1	i	i	i	i	i	.	.	.
c1ccc(-c2csc(Nc3ccccn3)n2)cc1	i	i	i	i	i	i	i	i
O=C1NC2(CCC3(CC2)OCCO3)NN1c1ccc(Cl)cc1	i	i	i	i	i	.	.	.
CCN(c1ccccc1)P(=O)(Nc1ccccc1)Nc1ccccc1	i	i	i	i	i	.	.	.
CCc1ccc(NC(=O)NCCN2CCCCC2)cc1	i	i	i	i	i	.	.	.
COc1cc(/C=C2/S/C(=N/S(=O)(=O)c3ccccc3)NC2=O)c([N+](=O)[O-])cc1OC	5.9*	i	i	i	i	38%*	50%*	i
O=C(Oc1ccc(C(=S)N2CCOCC2)cc1)c1ccc([N+](=O)[O-])cc1[N+](=O)[O-]	i	i	i	i	i	.	.	.
Cc1ccc(C(=O)Nc2ccc3c(c2)nc(CCNC(=O)c2ccco2)n3C)cc1	i	i	i	i	i	.	.	.
SMILES	RGS4 block	RGS4 act	MrgX1 agonist	MrgX1 antag	MrgX1 PAM	RGS4 block valid	RGS4 uninduced	RGS4 inh ctr2
S=C(NCc1ccc(Cl)cc1)NCc1ccco1	i	i	i	i	i	.	.	.
CCOC(=O)c1sc(=S)n(-c2ccccc2)c1N(C(C)=O)C(C)=O	4.9*	i	i	i	i	i	i	i
C=CC(C)(C)c1c(O)c(CC=C(C)C)c(O)c2c(=O)c3ccc(O)c(O)c3oc12	6*	i	i	i	i	9.5%*	i	i
Cc1cc(C(=O)NC(C)C2CC2)c(Cl)cc1Cl (centres undefined)	i	i	i	i	i	.	.	.
O=C(NNC(=S)NC(=O)c1ccccc1[N+](=O)[O-])c1ccccc1O	i	i	i	i	i	.	.	.
O=C(OCC(=O)c1cccc2ccccc12)c1ccc(CO)cc1	i	i	i	i	i	.	.	.
COc1ccc(/C=C2/SC(=S)N(Cc3ccccc3)C2=O)cc1O	5*	i	i	i	i	24%*	i	20%*
Cc1ccc(Cl)cc1NC(=O)COC(=O)CC1CC2CCC1C2 (centres undefined)	i	i	i	i	i	.	.	.
COC(=O)c1cnc(N2CCOCC2)nc1C(F)(F)F	i	i	i	i	i	.	.	.
CCOC(=O)C1=C(c2ccccc2)NC(=S)NC1C (centres undefined)	i	i	i	i	i	.	.	.
Cn1cc(S(=O)(=O)CC(=O)Nc2ccc3c(c2)OCCO3)c2ccccc21	i	i	i	i	i	.	.	.
Cc1ccc2[nH]c(=O)c3cc(C(=O)N(C)c4ccccc4C)sc3c2c1	i	i	i	i	i	.	.	.
Cc1ccc(-c2csc(NC(=O)c3ccco3)n2)cc1C	25*	i	i	i	i	56%*	34%*	i

Assay outcomes as filed in PubChem BioAssay.
